In ChEMBL document CHEMBL1123648, “Synthesis, chemical reactivity, and antileukemic activity of 5-substituted 6,7-bis(hydroxymethyl)pyrrolo[1,2-c]thiazole biscarbamates and the corresponding sulfoxides and sulfones” (1987):

Experiments:
[1] = Percent increase in life span of test animals compared to untreated tumor-bearing control group A animals at a dose of 25 mg/kg; type: functional; conditions: Mus musculus
[2] = Antileukemic activity against Murine P388 lymphocytic leukemia, body weight difference of the test animals compared to control group A animals at a dose of 50 mg/kg; type: functional, Mus musculus; parameters: unit not given here
Outline: (§1)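 CD2F1 mice implanted intraperitoneally with ascitic fluid carrying ca. 1×10^6 P388 cells, under the NCI protocol. Dosing was intraperitoneal, starting 24 h after inoculation, then every 24 h for five doses in total. The body weight difference of treated mice is taken against untreated controls. Toxicity day survivors are the mice alive at day five out of those tested.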

[3] = Toxicity day survivors expressed as number of animals that survived to day five/ number of test animals under control group A at a dose of 200 mg/kg; 6 survived out of 6; type: functional, Mus musculus
[4] = Toxicity day survivors expressed as number of animals that survived to day five/ number of test animals under control group A at a dose of 400 mg/kg; 6 survived out of 6; type: functional, Mus musculus
[5] = Toxicity day survivors expressed as number of animals that survived to day five/ number of test animals under control group A at a dose of 100 mg/kg; 6 survived out of 6; type: functional, Mus musculus
[6] = Toxicity day survivors expressed as number of animals that survived to day five/ number of test animals under control group A at a dose of 50 mg/kg; 6 survived out of 6; type: functional, Mus musculus
[7] = Percent increase in life span of test animals compared to untreated tumor-bearing control group A animals at a dose of 400 mg/kg; type: functional; conditions: Mus musculus
[8] = Percent increase in life span of test animals compared to untreated tumor-bearing control group A animals at a dose of 200 mg/kg; type: functional; conditions: Mus musculus
[9] = Percent increase in life span of test animals compared to untreated tumor-bearing control group A animals at a dose of 50 mg/kg; type: functional; conditions: Mus musculus
[10] = Antileukemic activity against Murine P388 lymphocytic leukemia, body weight difference of the test animals compared to control group A animals at a dose of 400 mg/kg; type: functional, Mus musculus; outline: as §1
[11] = Antileukemic activity against Murine P388 lymphocytic leukemia, body weight difference of the test animals compared to control group A animals at a dose of 100 mg/kg; type: functional, Mus musculus; parameters: unit not given here; outline: as §1
[12] = Toxicity day survivors expressed as number of animals that survived to day five/ number of test animals under control group A at a dose of 25 mg/kg; 6 survived out of 6; type: functional, Mus musculus
[13] = Percent increase in life span of test animals compared to untreated tumor-bearing control group A animals at a dose of 100 mg/kg; type: functional; conditions: Mus musculus
[14] = Antileukemic activity against Murine P388 lymphocytic leukemia, body weight difference of the test animals compared to control group A animals at a dose of 200 mg/kg; type: functional, Mus musculus; outline: as §1
[15] = Antileukemic activity against Murine P388 lymphocytic leukemia, body weight difference of the test animals compared to control group A animals at a dose of 25 mg/kg; type: functional, Mus musculus; parameters: unit not given here; outline: as §1
P388 [16] = assay: Log cell population relative to cell population at the beginning of treatment compared to control group A at a dose of 50 mg/kg; type: functional, Mus musculus
P388 [17] = assay: Log cell population relative to cell population at the beginning of treatment compared to control group A at a dose of 200 mg/kg; type: functional, Mus musculus
[18] = Toxicity day survivors expressed as number of animals that survived to day five/ number of test animals under control group A at a dose of 400 mg/kg; 3 survived out of 6; type: functional, Mus musculus
P388 [19] = assay: Log cell population relative to cell population at the beginning of treatment compared to control group A at a dose of 100 mg/kg; type: functional, Mus musculus
P388 [20] = assay: Log cell population relative to cell population at the beginning of treatment compared to control group A at a dose of 25 mg/kg; type: functional, Mus musculus
[21] = Toxicity day survivors expressed as number of animals that survived to day five/ number of test animals under control group A at a dose of 50 mg/kg; 5 survived out of 6; type: functional, Mus musculus
P388 [22] = assay: Log cell population relative to cell population at the beginning of treatment compared to control group A at a dose of 6.25 mg/kg; type: functional, Mus musculus
[23] = Antileukemic activity against Murine P388 lymphocytic leukemia, body weight difference of the test animals compared to control group A animals at a dose of 12.5 mg/kg; type: functional, Mus musculus; outline: as §1
[24] = Toxicity day survivors expressed as number of animals that survived to day five/ number of test animals under control group A at a dose of 100 mg/kg; 3 survived out of 6; type: functional, Mus musculus
[25] = Toxicity day survivors expressed as number of animals that survived to day five/ number of test animals under control group A at a dose of 6.25 mg/kg; type: functional, Mus musculus
P388 [26] = assay: Log cell population relative to cell population at the beginning of treatment compared to control group A at a dose of 12.5 mg/kg; type: functional, Mus musculus
[27] = Toxicity day survivors expressed as number of animals that survived to day five/ number of test animals under control group A at a dose of 12.5 mg/kg; 6 survived out of 6; type: functional, Mus musculus
[28] = Percent increase in life span of test animals compared to untreated tumor-bearing control group A animals at a dose of 12.5 mg/kg; type: functional; conditions: Mus musculus
[29] = Percent increase in life span of test animals compared to untreated tumor-bearing control group A animals at a dose of 6.25 mg/kg; type: functional; conditions: Mus musculus
[30] = Antileukemic activity against Murine P388 lymphocytic leukemia, body weight difference of the test animals compared to control group A animals at a dose of 6.25 mg/kg; type: functional, Mus musculus; outline: as §1
P388 [31] = assay: Log cell population relative to cell population at the beginning of treatment compared to control group C at a dose of 50 mg/kg; type: functional, Mus musculus
[32] = Percent increase in life span of test animals compared to untreated tumor-bearing control group C animals at a dose of 25 mg/kg; type: functional; conditions: Mus musculus
[33] = Antileukemic activity against Murine P388 lymphocytic leukemia, body weight difference of the test animals compared to control group C animals at a dose of 100 mg/kg; type: functional, Mus musculus; parameters: unit not given here; outline: as §1
[34] = Antileukemic activity against Murine P388 lymphocytic leukemia, body weight difference of the test animals compared to control group C animals at a dose of 25 mg/kg; type: functional, Mus musculus; outline: as §1
[35] = Antileukemic activity against Murine P388 lymphocytic leukemia, body weight difference of the test animals compared to control group C animals at a dose of 200 mg/kg; type: functional, Mus musculus; outline: as §1
[36] = Antileukemic activity against Murine P388 lymphocytic leukemia and toxicity day survivors expressed as number of animals that survived to day five/ number of test animals under control group C at a dose of 50 mg/kg; 6 survived out of 6; type: functional, Mus musculus
[37] = Toxicity day survivors expressed as number of animals that survived to day five/ number of test animals under control group C at a dose of 100 mg/kg; 6 survived out of 6; type: functional, Mus musculus
[38] = Antileukemic activity against Murine P388 lymphocytic leukemia, body weight difference of the test animals compared to control group C animals at a dose of 50 mg/kg; type: functional, Mus musculus; parameters: unit not given here; outline: as §1
[39] = Toxicity day survivors expressed as number of animals that survived to day five/ number of test animals under control group C at a dose of 200 mg/kg; 6 survived out of 6; type: functional, Mus musculus
P388 [40] = assay: Log cell population relative to cell population at the beginning of treatment compared to control group C at a dose of 25 mg/kg; type: functional, Mus musculus
P388 [41] = assay: Log cell population relative to cell population at the beginning of treatment compared to control group C at a dose of 100 mg/kg; type: functional, Mus musculus
[42] = Toxicity day survivors expressed as number of animals that survived to day five/ number of test animals under control group C at a dose of 25 mg/kg; 6 survived out of 6; type: functional, Mus musculus
[43] = Percent increase in life span of test animals compared to untreated tumor-bearing control group C animals at a dose of 100 mg/kg; type: functional; conditions: Mus musculus
[44] = Percent increase in life span of test animals compared to untreated tumor-bearing control group C animals at a dose of 50 mg/kg; type: functional; conditions: Mus musculus

## CC(C)NC(=O)OCc1c(COC(=O)NC(C)C)c(-c2ccc(Cl)c(Cl)c2)n2c1CSC2
[1]
  ILS at 25 mg/kg: -9%
[2]
  BWD: -1.3
[3]
  TDS: 6
[4]
  TDS: 6
[5]
  TDS: 6
[6]
  TDS: 6
[7]
  ILS at 400 mg/kg: -11%
[8]
  ILS at 200 mg/kg: -12%
[9]
  ILS at 50 mg/kg: -12%
[10]
  BWD: -1.3
[11]
  BWD: -0.9
[12]
  TDS: 6
[13]
  ILS at 100 mg/kg: -13%
[14]
  BWD: -1.7
[15]
  BWD: -1.3

## Cc1c(COC(=O)NC(C)C)c(COC(=O)NC(C)C)c2n1C[S+]([O-])C2 (stereo not given)
[2]
  BWD: -0.6
[3]
  TDS: 6
[5]
  TDS: 6
[6]
  TDS: 6
P388 [16]
  KE: -0.69
P388 [17]
  KE: 3.94
[8]
  ILS at 200 mg/kg: 76%
[9]
  ILS at 50 mg/kg: 26%
[10]
  BWD: -4.5
[11]
  BWD: -0.1
[18]
  TDS: 3
[13]
  ILS at 100 mg/kg: 32%
[14]
  BWD: -2.6
P388 [19]
  KE: -0.08

## Cc1c(COC(=O)NC(C)C)c(COC(=O)NC(C)C)c2n1CSC2
[1]
  ILS at 25 mg/kg: 73%
[2]
  BWD: -3.5
P388 [20]
  KE: 2.61
[3]
  TDS: 0
[21]
  TDS: 5
P388 [22]
  KE: 1.27
[23]
  BWD: -1.9
[24]
  TDS: 3
[25]
  TDS: 6
P388 [26]
  KE: 0.4
[27]
  TDS: 6
[11]
  BWD: -4.9
[12]
  TDS: 6
[15]
  BWD: 1.9
[28]
  ILS at 12.5 mg/kg: 42%
[29]
  ILS at 6.25 mg/kg: 54%
[30]
  BWD: -1.3

## CNC(=O)OCc1c(COC(=O)NC)c2n(c1C)CS(=O)(=O)C2
P388 [31]
  KE: 0.03
[32]
  ILS at 25 mg/kg: 22%
[33]
  BWD: -2.5
[34]
  BWD: 0.3
[35]
  BWD: -2.1
[36]
  TDS: 6
[37]
  TDS: 6
[38]
  BWD: 0.6
[39]
  TDS: 6
P388 [40]
  KE: -0.05
P388 [41]
  KE: 0.33
[42]
  TDS: 6
[43]
  ILS at 100 mg/kg: 104%
[44]
  ILS at 50 mg/kg: 40%
